Test results from ChEMBL document CHEMBL5303300, “EUbOPEN Chemogenomics Library - Multiplex” (2023).
Values joined by “and” are separate entries in the source; they are usually repeats but may differ in a detail not shown here. Identical values can stand only once.

Tested on: U2OS
Experiment: Multiplex assay against U2OS
Type: toxicity, cell-based
Details: human, number of replicates 2
Outline: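 Cells were classed with CellPathfinder machine-learning gating, first as Hoechst high-intensity objects or normal cells, then (normal cells) as healthy, pyknosed or fragmented nuclei, and finally (pyknosed cells) as mitotic or apoptotic. Staining of live cells at seeding used Hoechst33342, BioTracker Green Microtubule Cytoskeleton Dye, MitoTracker Red and Annexin V Alexa Fluor 680, with imaging on a CQ1 microscope at 37°C and 5% CO2 after compound addition. Tubulin, mitochondrial-mass and membrane-permeability phenotypes are per cents of healthy-nucleus cells.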

[1] = 12 h, 1 µM, compound concentration 1 uM
[2] = 12 h, 10 µM, compound concentration 10 uM
[3] = 24 h, 1 µM, compound concentration 1 uM
[4] = 24 h, 10 µM, compound concentration 10 uM
[5] = 48 h, 1 µM, compound concentration 1 uM
[6] = 48 h, 10 µM, compound concentration 10 uM

For `CN1CCc2cc(Nc3ncc(C(F)(F)F)c(NCc4cc[nH]n4)n3)ccc2C1`, the “Population Hoechst High Intensity Objects (%)” value [1] was 0%, the “Population Membrane Permeable-Phenotype (%)” value [1] was 0% and 4% and the “Population Mitochondria Different-Phenotype (%)” value [1] was 0% and 1%. The “Population Mitotic Cells (%)” value [1] was 0% and 12%, the “Population Normal (%)” value [1] was 100% and the “Population Healthy Nuclei (%)” value [2] was 33% and 57%. For the same compound, the “Population Hoechst High Intensity Objects (%)” value [2] was 0%, the “Population Membrane Permeable-Phenotype (%)” value [2] was 0% and 7% and the “Population Mitochondria Different-Phenotype (%)” value [2] was 0% and 5%. For the same compound, the “Population Normal (%)” value [2] was 100%, the “Population Pyknosed Nuclei (%)” value [2] was 16% and 27% and the “Population Tubulin-Different-Phenotype (%)” value [2] was 50% and 41%. For the same compound, the “Population Hoechst High Intensity Objects (%)” value [3] was 0%, the “Population Membrane Permeable-Phenotype (%)” value [3] was 0% and 6% and the “Population Mitochondria Different-Phenotype (%)” value [3] was 0% and 4%. The “Population Mitotic Cells (%)” value [3] was 0% and 8%, the “Population Normal (%)” value [3] was 100% and 99% and the “Population Apoptotic (%)” value [4] was 71% and 80%. The “Population Healthy Nuclei (%)” value [4] was 15% and 45%, the “Population Hoechst High Intensity Objects (%)” value [4] was 0% and 1% and the “Population Membrane Permeable-Phenotype (%)” value [4] was 20% and 15%. For the same compound, the “Population Mitochondria Different-Phenotype (%)” value [4] was 20% and 8%, the “Population Mitotic Cells (%)” value [4] was 28% and 19% and the “Population Normal (%)” value [4] was 100% and 98%. For the same compound, the “Population Pyknosed Nuclei (%)” value [4] was 21% and 42%, the “Population Tubulin-Different-Phenotype (%)” value [4] was 60% and the “Population Healthy Nuclei (%)” value [5] was 0% and 21%. The “Population Hoechst High Intensity Objects (%)” value [5] was 0% and 1%, the “Population Mitochondria Different-Phenotype (%)” value [5] was 0% and 22% and the “Population Mitotic Cells (%)” value [5] was 0%. For the same compound, the “Population Normal (%)” value [5] was 100% and 98%, the “Population Apoptotic (%)” value [6] was 93% and 88% and the “Population Healthy Nuclei (%)” value [6] was 16% and 15%. For the same compound, the “Population Hoechst High Intensity Objects (%)” value [6] was 1% and 0%, the “Population Mitotic Cells (%)” value [6] was 6% and 11% and the “Population Normal (%)” value [6] was 98% and 100%. The “Population Pyknosed Nuclei (%)” value [6] was 68% and 23% and the “Population Tubulin-Different-Phenotype (%)” value [6] was 80% and 66%.

In the case of `C=CC(=O)Nc1cccc(C)c1Nc1ncc2cc(-c3c(Cl)c(OC)cc(OC)c3Cl)ccc2n1`, the “Population Apoptotic (%)” value [1] is reported as 81% and 76%, the “Population Fragmented Nuclei (%)” value [1] is reported as 9% and 3% and the “Population Healthy Nuclei (%)” value [1] is reported as 69% and 91%. For the same compound, the “Population Hoechst High Intensity Objects (%)” value [1] was 1% and 0%, the “Population Membrane Permeable-Phenotype (%)” value [1] was 5% and 0% and the “Population Mitochondria Different-Phenotype (%)” value [1] was 0%. For the same compound, the “Population Mitotic Cells (%)” value [1] was 18% and 23%, the “Population Normal (%)” value [1] was 98% and 100% and the “Population Tubulin-Different-Phenotype (%)” value [1] was 75% and 77%. For the same compound, the “Population Apoptotic (%)” value [2] was 54% and 69%, the “Population Healthy Nuclei (%)” value [2] was 45% and 68% and the “Population Hoechst High Intensity Objects (%)” value [2] was 0%. The “Population Membrane Permeable-Phenotype (%)” value [2] was 0% and 5%, the “Population Mitochondria Different-Phenotype (%)” value [2] was 0% and 9% and the “Population Mitotic Cells (%)” value [2] was 45% and 30%. The “Population Normal (%)” value [2] was 100%, the “Population Pyknosed Nuclei (%)” value [2] was 33% and 26% and the “Population Tubulin-Different-Phenotype (%)” value [2] was 80% and 56%. For the same compound, the “Population Apoptotic (%)” value [3] was 71% and 50%, the “Population Healthy Nuclei (%)” value [3] was 63% and 88% and the “Population Hoechst High Intensity Objects (%)” value [3] was 1% and 0%. The “Population Membrane Permeable-Phenotype (%)” value [3] was 0% and 1%, the “Population Mitochondria Different-Phenotype (%)” value [3] was 0% and the “Population Mitotic Cells (%)” value [3] was 28% and 50%. For the same compound, the “Population Normal (%)” value [3] was 98% and 100%, the “Population Pyknosed Nuclei (%)” value [3] was 18% and 8% and the “Population Tubulin-Different-Phenotype (%)” value [3] was 87% and 78%. For the same compound, the “Population Apoptotic (%)” value [4] was 86% and 90%, the “Population Fragmented Nuclei (%)” value [4] was 17% and 7% and the “Population Healthy Nuclei (%)” value [4] was 40% and 54%. For the same compound, the “Population Hoechst High Intensity Objects (%)” value [4] was 0%, the “Population Membrane Permeable-Phenotype (%)” value [4] was 0% and 1% and the “Population Mitochondria Different-Phenotype (%)” value [4] was 0% and 8%. The “Population Mitotic Cells (%)” value [4] was 13% and 9%, the “Population Normal (%)” value [4] was 100% and the “Population Pyknosed Nuclei (%)” value [4] was 42% and 38%. The “Population Tubulin-Different-Phenotype (%)” value [4] was 92% and 65%, the “Population Apoptotic (%)” value [5] was 70% and 59% and the “Population Fragmented Nuclei (%)” value [5] was 10% and 1%. The “Population Healthy Nuclei (%)” value [5] was 72% and 88%, the “Population Hoechst High Intensity Objects (%)” value [5] was 1% and 0% and the “Population Membrane Permeable-Phenotype (%)” value [5] was 4% and 1%. The “Population Mitochondria Different-Phenotype (%)” value [5] was 1% and 0%, the “Population Mitotic Cells (%)” value [5] was 29% and 40% and the “Population Normal (%)” value [5] was 98% and 99%. For the same compound, the “Population Pyknosed Nuclei (%)” value [5] was 17% and 9%, the “Population Tubulin-Different-Phenotype (%)” value [5] was 90% and 85% and the “Population Apoptotic (%)” value [6] was 77% and 93%. The “Population Fragmented Nuclei (%)” value [6] was 6% and 9%, the “Population Healthy Nuclei (%)” value [6] was 31% and 40% and the “Population Hoechst High Intensity Objects (%)” value [6] was 0% and 1%. For the same compound, the “Population Membrane Permeable-Phenotype (%)” value [6] was 11% and 10%, the “Population Mitochondria Different-Phenotype (%)” value [6] was 11% and 10% and the “Population Normal (%)” value [6] was 100% and 98%. The “Population Pyknosed Nuclei (%)” value [6] was 62% and 50% and the “Population Tubulin-Different-Phenotype (%)” value [6] was 100% and 91%.
